The array DNA melting data of Ke et al. (doi:10.1101/2024.01.08.574731)

Tests used:
[1] = folding enthalpy; higher = less favourable; fluorescence melt of hairpins on a sequencing array, two-state fit; conditions: sodium 0.088 M
How it was run: (§1)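 Library hairpins on a sequenced MiSeq flow cell carried annealed Cy3 and quencher oligos, and their Cy3 fluorescence was imaged in 50 mM Na-HEPES pH 8.0 with 25 mM NaCl, in 2.5 °C steps up to 60 °C. Signals were normalised to Cy3 before quenching and to control constructs. Melting temperature and folding enthalpy were obtained from bootstrapped two-state fits, combined by inverse-variance weighting across four replicates, and the fitted temperatures were then raised by 9.35 °C to match UV melts.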

[2] = melting temperature; fluorescence melt of hairpins on a sequencing array, two-state fit, raised by 9.35 °C to match UV melts; conditions: sodium 0.088 M
How it was run: as §1

| Sequence | folding enthalpy [1] [kcal/mol] | Tm [2] [°C] |
| --- | --- | --- |
| GGAGCTGGAAACGGCTTC (.(((.(....).))).) | -25.9 | 41.5 |
| GCGTCGGCACGC ((((....)))) | -10.7 | 56.4 |
| TGCTAGAAATAGCA (((((....))))) | -14.6 | 41.2 |
| GCGCCAGGAAACTAGCGC ((((.((....)).)))) | -42.1 | 52.5 |
| GGATGTGGAAACGCATCC (((((.(....).))))) | -41.4 | 52.2 |
| GAGGACGAAAGTCTTCTC ((((((....)))..))) | -23 | 48 |
| GCCGGTGGAAACATCGGC ((((.((....)).)))) | -45.8 | 58.9 |
| GGGTGAGGAAACTCGCTC (.(.(((....))).).) | -21.6 | 38.1 |
| GTAAACGAAAGTTTGTAC ((((((....)))..))) | -15.1 | 27.6 |
| GTACGGCGAAAGCCTAC (((.(((....)))))) | -14.9 | 44.4 |
| GATAGCGAAAGCTCGATC ((((((....)))..))) | -10.1 | 24.8 |
| GCATGGCGAAAGCGAGGC ((.(.((....)).).)) | -19 | 47.3 |
| GATCCCTCCCGGGATC ((((((....)))))) | -40.5 | 61.4 |
| GGAGCCGAAAGGCGCTCC ((((((....)))..))) | -9.71 | 47.9 |
| GATCAATAGATTGATC ((((((....)))))) | -31 | 42.5 |
| GATTCGAAAGAATC (((((....))))) | -29.7 | 51.5 |
| GTGAAGGAAACTTCAC ((((((....)))))) | -32.5 | 54.1 |
| GATCACAAGAGTGATC ((((((....)))))) | -33.1 | 54.5 |
| GATCTAAGGCTAGATC ((((((....)))))) | -25.3 | 38.8 |
| GCGGAGCGAAAGCGTCGC (((..((....))..))) | -26.6 | 67 |
| GTCGGACCGAAAGGTGAC (((..(((....)))))) | -18 | 41.3 |
| GGCGGCCCGAAAGGGGCC (((..(((....)))))) | -7.67 | 53.1 |
| GATCTTAGTAAGATC ((((((...)))))) | -27.6 | 42.5 |

| Sequence | folding enthalpy [1] [kcal/mol] | Tm [2] [°C] |
| --- | --- | --- |
| GACGGCACGAAAGTGGTC (((..(((....)))))) | -14.6 | 34.5 |
| CGTACGGAAACGTGTACG ((((((....)))..))) | -25.2 | 41.5 |
| CGGCCACGGAAACGTCCG (((..(((....)))))) | -10.4 | 33.6 |
| GCCAAGCGAAAGCTCGGC (((.(((....))).))) | -38.9 | 57.4 |
| GGGCTGCGAAAGCATCCC (((.(((....))).))) | -34.5 | 55.2 |
| GATCTGCTCACAGATC ((((((....)))))) | -36.9 | 51.6 |
| GGACATGGAAACATGTCC (((((((....))))))) | -44.6 | 64.7 |
| GATCGGGCTTCCGATC ((((((....)))))) | -41.2 | 59.4 |
| GACCTTGGAAACAGGGTC ((((.((....)).)))) | -31.5 | 47 |
| GATCCAGGCTTGGATC ((((((....)))))) | -43.8 | 54.8 |
| GTCGTGCGAAAGCAAGAC (((.(((....))).))) | -34.7 | 59.7 |
| GGCAACGAAAGTTGGGCC ((((((....)))..))) | -16.9 | 44.6 |
| GATCCTCGCCAGGATC ((((((....)))))) | -37.4 | 50.7 |
| GCTAGGGGAAACTCTAGC (((((.(....).))))) | -34.8 | 47.7 |
| CGGGGGCGGAAACGCCCG (((..(((....)))))) | -6.12 | 52.2 |
| GACGGAGGAAACTCCGCC (.(((((....))))).) | -14.9 | 48.2 |
| GAACCCGAAAGGGAGTTC ((((((....)))..))) | -13.7 | 40 |
| GATCCAATCCTGGATC ((((((....)))))) | -37.7 | 49.2 |
| GGGGCTGCGAAAGCACCC (((..(((....)))))) | -24.5 | 62.5 |
| GCCTTGGGAAACCGAGGC ((((.((....)).)))) | -39.8 | 56.6 |
| GCACCTGGAAACAAGTGC ((((.((....)).)))) | -27.4 | 41.1 |
| GCAATTGAAAAATTGC ((((((....)))))) | -32 | 53.4 |
| GATCAGATTCTGATC ((((((...)))))) | -29.7 | 48.5 |

| Sequence | folding enthalpy [1] [kcal/mol] | Tm [2] [°C] |
| --- | --- | --- |
| GATCCCGGTTGGGATC ((((((....)))))) | -32.4 | 65.2 |
| GCAGTCGAAAGACACTGC ((((((....)))..))) | -18 | 43.5 |
| GCAGGCGAAAGCCTGTGC ((((((....)))..))) | -14.2 | 68.2 |
| GATCACTAGCGTGATC ((((((....)))))) | -41.8 | 55.1 |
| GTGGACGAAAGTCCGCAC ((((((....)))..))) | -11.8 | 55.7 |
| GTCAGCGGAAACGCCGAC (((.(((....))).))) | -26.9 | 49.2 |
| GGGATTGGAAACGATCCC (((((.(....).))))) | -43.8 | 51.9 |
| GGCAAGGGAAACCTCGCC (((.(((....))).))) | -32 | 47.1 |
| GCATCACGAAAGTGTGC (((.(((....)))))) | -39.2 | 56 |
| GAGTCGCGAAAGCGCCTC (((.(((....))).))) | -23.7 | 54.8 |
| GCATTGCGAAAGCGAGGC ((.(.((....)).).)) | -21 | 59.1 |
| GATCGAAGCGTCGATC ((((((....)))))) | -39.9 | 51.1 |
| CGTCTCGGAAACGATACG (((.(((....))).))) | -38 | 42.9 |
| GAAGGCGAAAGCCCTTTC ((((((....)))..))) | -10 | 37.6 |
| GTAACACGAAAGTGCTAC (((.(((....))).))) | -28.4 | 43.7 |
| GTTGACGCGAAAGCGAAC (((..(((....)))))) | -12.9 | 39 |
| GCAAAAGGAAACTTTTGC (((((((....))))))) | -45 | 56.5 |
| GATCTTAAGGAAGATC ((((((....)))))) | -23.1 | 39.1 |
| GTGCTCGAAAGAGGGCAC ((((((....)))..))) | -22.9 | 48.9 |
| GTGGTCGAAAGACTGCAC ((((((....)))..))) | -14.7 | 40.8 |
| GATGCGCCGAAAGGCATC (((..(((....)))))) | -12.4 | 31.4 |
| GATCCAAGGCTGGATC ((((((....)))))) | -35.5 | 48.9 |
| GGGCTAGGAAACTGGTCC ((.(.((....)).).)) | -33.6 | 41 |

| Sequence | folding enthalpy [1] [kcal/mol] | Tm [2] [°C] |
| --- | --- | --- |
| GTGTTACGAAAGTACAC (((.(((....)))))) | -27 | 47.9 |
| GATATGGGAAACCGTATC ((((.((....)).)))) | -32 | 43 |
| GGTATAGGAAACTGTACC ((((.((....)).)))) | -31.3 | 43 |
| GCGGTGACCCGC ((((....)))) | -23.1 | 55.3 |
| GCACTGGGAAACCAATGC (((.(((....))).))) | -30.1 | 40.3 |
| GGATTAACGAAAGTTTCC (((..(((....)))))) | -19.4 | 28.2 |
| GCTTCTCGAAAGAGAGC (((.(((....)))))) | -22 | 49.4 |
| GTCGAAGGAAACTTCGGC (.(((((....))))).) | -43.1 | 51.3 |
| GCCGTCGAAAGACACGGC ((((((....)))..))) | -27.5 | 54.6 |
| GATCTCACCGGAGATC ((((((....)))))) | -43.9 | 52.2 |
| GCATCGGCGAAAGCCTGC (((..(((....)))))) | -15.2 | 39.8 |
| GATCGTTCTAACGATC ((((((....)))))) | -39.7 | 57.3 |
| GGTTATGGAAACACAACC ((((.((....)).)))) | -24.6 | 33.8 |
| GACAACGAAAGTTGGGTC ((((((....)))..))) | -15.7 | 49.8 |
| GAACTGGAAACAGTTC ((((((....)))))) | -32.4 | 53.9 |
| GGTGTCGAAAGACATACC ((((((....)))..))) | -13.9 | 43.5 |
| GCGGAGATCCGC ((((....)))) | -26.2 | 54.2 |
| GACAGCGAAAGCTTGGTC ((((((....)))..))) | -17.9 | 40 |
| GTGCATCGAAAGATACAC (((.(((....))).))) | -35.2 | 47 |
| GCGAATGGAAACATTCAC (.(((((....))))).) | -18.6 | 38.1 |
| GGTGGCGAAAGCCGGACC ((((((....)))..))) | -12.1 | 46.8 |
| GGTACCGAAAGGTGCACC ((((((....)))..))) | -13.9 | 40.3 |
| GAGCGCGGAAACGCACCC (.(.(((....))).).) | -7.47 | 31.7 |
